In ChEMBL document CHEMBL1126727, “Synthesis and anticonvulsant activity of enaminones. 2. Further structure-activity correlations” (J Med Chem, 1993):

Columns and labels:
[1] = tested on: Rattus norvegicus; experiment: Anticonvulsant activity reported as duration in amygdala kindled rats at 500 mg/kg (Forelimb clonus); type: functional
[2] = tested on: Rattus norvegicus; experiment: Anticonvulsant activity reported as duration in amygdala kindled rats at 500 mg/kg (Behavioral seizure); type: functional
[3] = tested on: Rattus norvegicus; experiment: Anticonvulsant activity reported as amygdala duration in amygdala kindled rats at 500 mg/kg (after discharge); type: functional
[4] = tested on: Rattus norvegicus; experiment: Anticonvulsant activity reported as cortex latency in amygdala kindled rats at 500 mg/kg (after discharge); type: functional
[5] = tested on: Rattus norvegicus; experiment: Anticonvulsant activity reported as latency in amygdala kindled rats at 500 mg/kg (Forelimb clonus); type: functional
[6] = tested on: Rattus norvegicus; experiment: Anticonvulsant activity reported as latency in amygdala kindled rats at 500 mg/kg (Behavioral seizure); type: functional
[7] = tested on: Rattus norvegicus; experiment: Anticonvulsant activity reported as duration in amygdala kindled rats at 500 mg/kg (after discharge); type: functional
[8] = tested on: Rattus norvegicus; experiment: Anticonvulsant activity tested at seizure stage in amygdala kindled rats at 500 mg/kg; type: functional
[9] = tested on: Mus musculus; experiment: Toxicity observed in mice at >750 mg/kg ip; No Toxicity; conditions: in vivo
[10] = tested on: Rattus norvegicus; experiment: Intraperitoneal (ip) toxicity tested in rats is the number of animals displaying neurotoxicity / number of animals tested (8) after 24 hr at 100 mg / kg; type: organism-based; design: dose 100 mg / kg; conditions: in vivo
Outline: (§1)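 Special ip screen run by the ADD Program in male Sprague-Dawley rats. Test drug was given ip at 100 mg/kg as a solution or suspension in 0.5% methylcellulose. Neurotoxicity was scored at 0.25, 0.5, 1, 2, 4, 6, 8 and 24 h after dosing. Each result is reported as number of rats showing neurotoxicity over number tested.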

[11] = tested on: Rattus norvegicus; experiment: Intraperitoneal (ip) toxicity tested in rats is the number of animals displaying neurotoxicity / number of animals tested (8) after 4 h at 100 mg / kg; type: organism-based; design: dose 100 mg / kg; conditions: in vivo; outline: as §1
[12] = tested on: Rattus norvegicus; experiment: Intraperitoneal (ip) toxicity tested in rats is the number of animals displaying neurotoxicity / number of animals tested (8) after 2 h at 100 mg / kg; type: organism-based; design: dose 100 mg / kg; conditions: in vivo; outline: as §1
[13] = tested on: Rattus norvegicus; experiment: Intraperitoneal (ip) toxicity tested in rats is the number of animals displaying neurotoxicity / number of animals tested (8) after 1 hr at 100 mg / kg; type: organism-based; design: dose 100 mg / kg; conditions: in vivo; outline: as §1
[14] = Protective index expressed as TD50 / ED50; type: functional
[15] = tested on: Mus musculus; experiment: Effective dose administered intraperitoneally in mice at 15 minutes in maximal-electroshock (MES) test; conditions: ip, 0.25 h
[16] = tested on: Rattus norvegicus; experiment: Intraperitoneal (ip) toxicity tested in rats is the number of animals displaying neurotoxicity / number of animals tested (8) after 0.25 hr at 100 mg / kg; type: organism-based; design: dose 100 mg / kg; conditions: in vivo; outline: as §1
[17] = tested on: Rattus norvegicus; experiment: Intraperitoneal (ip) toxicity tested in rats is the number of animals displaying neurotoxicity / number of animals tested (8) after 0.50 h at 100 mg / kg; type: organism-based; design: dose 100 mg / kg; conditions: in vivo, 0.5 h; outline: as §1
[18] = tested on: Rattus norvegicus; experiment: Intraperitoneal (ip) toxicity tested in rats is the number of animals displaying neurotoxicity / number of animals tested (8) after 6 hr at 100 mg / kg; type: organism-based; design: dose 100 mg / kg; conditions: in vivo; outline: as §1
[19] = tested on: Rattus norvegicus; experiment: Toxicity observed in rats at >500 mg/kg po; conditions: in vivo
[20] = Protective index expressed as TD50 / ED50; No toxicity; type: functional
[21] = tested on: Rattus norvegicus; experiment: Anticonvulsant activity reported as latency in amygdala kindled rats at 350 mg/kg (Forelimb clonus); type: functional
[22] = tested on: Rattus norvegicus; experiment: Intraperitoneal (ip) toxicity tested in rats is the number of animals displaying neurotoxicity / number of animals tested (8) after 24 hr at 100 mg / kg (Two testing animals died); type: organism-based; design: dose 100 mg / kg; conditions: in vivo; outline: as §1
[23] = tested on: Rattus norvegicus; experiment: Anticonvulsant activity reported as duration in amygdala kindled rats at 350 mg/kg (Behavioral seizure); type: functional
[24] = tested on: Rattus norvegicus; experiment: Anticonvulsant activity reported as amygdala duration in amygdala kindled rats at 350 mg/kg (after discharge); type: functional
[25] = tested on: Rattus norvegicus; experiment: Anticonvulsant activity reported as latency in amygdala kindled rats at 350 mg/kg (Behavioral seizure); type: functional
[26] = tested on: Rattus norvegicus; experiment: Anticonvulsant activity tested at seizure stage in amygdala kindled rats at 350 mg/kg; type: functional
[27] = tested on: Rattus norvegicus; experiment: Intraperitoneal (ip) toxicity tested in rats is the number of animals displaying neurotoxicity / number of animals tested (8) after 8 hr at 100 mg / kg; type: organism-based; design: dose 100 mg / kg; conditions: in vivo; outline: as §1
[28] = tested on: Rattus norvegicus; experiment: Anticonvulsant activity reported as duration in amygdala kindled rats at 350 mg/kg (after discharge); type: functional
[29] = tested on: Rattus norvegicus; experiment: Anticonvulsant activity reported as duration in amygdala kindled rats at 350 mg/kg (Forelimb clonus); type: functional
[30] = tested on: Rattus norvegicus; experiment: Anticonvulsant activity reported as cortex latency in amygdala kindled rats at 350 mg/kg (after discharge); type: functional
[31] = species on record: Rattus norvegicus; experiment: Number of animals exhibiting neurotoxicity / number of animals tested (8) after 2.0 hr at 440 mg / kg; type: functional
Outline: (§2)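 Rats were dosed intraperitoneally, with compound given as a solution or a suspension in 0.5% methylcellulose. Neurotoxicity was scored 2.0 h after dosing in 8 animals per dose level (110–440 mg/kg). TD50 in mg/kg ip was derived from the dose–response, with a range given in parentheses.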

[32] = species on record: Rattus norvegicus; experiment: Number of animals exhibiting neurotoxicity / number of animals tested (8) after 2.0 hr at 180 mg / kg; type: functional; outline: as §2
[33] = species on record: Rattus norvegicus; experiment: Number of animals protected from electroshock seizure / number of animals tested (8) after 0.25 hour at 7.0 mg / kg in maximal electroshock seizures (MES); type: functional
Outline: (§3)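 For the intraperitoneal rat screen, compound was given as a solution or a suspension in 0.5% methylcellulose. Protection against maximal electroshock seizures was tested at 0.25 h or 0.50 h after dosing, in 8 animals per dose. Results are expressed as animals protected over animals tested, and ED50 in mg/kg ip, with a range, was derived from these counts.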

[34] = species on record: Rattus norvegicus; experiment: (§4) Protective index (TD50 / MES ED50); type: functional
[35] = species on record: Rattus norvegicus; experiment: Number of animals protected from electroshock seizure / number of animals tested (8) after 0.25 hour at 1.2 mg / kg in maximal electroshock seizures (MES); type: functional; outline: as §3
[36] = species on record: Rattus norvegicus; experiment: Number of animals protected from electroshock seizure / number of animals tested (8) after 0.25 hour at 4.5 mg / kg in maximal electroshock seizures (MES); type: functional; outline: as §3
[37] = species on record: Rattus norvegicus; experiment: Number of animals protected from electroshock seizure / number of animals tested (8) after 0.25 hour at 3.6 mg / kg in maximal electroshock seizures (MES); type: functional; outline: as §3
[38] = Toxic dose was determined after intraperitoneal administration; type: toxicity, organism-based; conditions: rat, in vivo, ip; outline: as §2
[39] = species on record: Rattus norvegicus; experiment: Number of animals exhibiting neurotoxicity / number of animals tested (8) after 2.0 hr at 220 mg / kg; type: functional; outline: as §2
[40] = species on record: Rattus norvegicus; experiment: Number of animals exhibiting neurotoxicity / number of animals tested (8) after 2.0 hr at 110 mg / kg; type: functional; outline: as §2
[41] = species on record: Rattus norvegicus; experiment: Number of animals protected from electroshock seizure / number of animals tested (8) after 0.50 hour at 1.0 mg / kg in maximal electroshock seizures (MES); type: functional; outline: as §3
[42] = species on record: Rattus norvegicus; experiment: Number of animals protected from electroshock seizure / number of animals tested (8) after 0.50 hour at 3.5 mg / kg in maximal electroshock seizures (MES); type: functional; outline: as §3
[43] = species on record: Rattus norvegicus; experiment: Number of animals exhibiting neurotoxicity / number of animals tested (2) after 0.25-24 hr at 32 mg / kg
[44] = species on record: Rattus norvegicus; experiment: Number of animals exhibiting neurotoxicity / number of animals tested (2) after 0.25-24 hr at 16 mg / kg
[45] = species on record: Rattus norvegicus; experiment: Number of animals protected from electroshock seizure / number of animals tested (8) after 0.50 hour at 2.0 mg / kg in maximal electroshock seizures (MES); type: functional; outline: as §3
[46] = species on record: Rattus norvegicus; experiment: Number of animals exhibiting neurotoxicity / number of animals tested (2) after 0.25-24 h at 64 mg / kg
[47] = as §4; type: functional
[48] = species on record: Rattus norvegicus; experiment: Number of animals protected from electroshock seizure / number of animals tested (8) after 0.50 hour at 3.0 mg / kg in maximal electroshock seizures (MES); type: functional; outline: as §3
[49] = species on record: Rattus norvegicus; experiment: Number of animals exhibiting neurotoxicity / number of animals tested (2) after 0.25-24 hr at 8 mg / kg
[50] = species on record: Rattus norvegicus; experiment: Number of animals protected from electroshock seizure / number of animals tested (8) after 0.50 hour at 4.0 mg / kg in maximal electroshock seizures (MES); type: functional; outline: as §3

COC(=O)C1C(=O)C=C(NCc2ccccc2)CC1C (stereo not given)
Duration [1]: 44.2 s
Duration [2]: 79.5 s
Duration [3]: 73.9 s
Latency [4]: 2.8 s
Latency [5]: 9.3 s
Latency [6]: 2.1 s
Duration [7]: 78.9 s
Seizure stage [8]: 5

CCc1ccc(NC2=CC(=O)C(C(=O)OC)C(C)C2)cc1 (stereo not given)
Toxicity [9]: No Toxicity
Toxicity [10]: 0
Toxicity [11]: 0
Toxicity [12]: 0
Toxicity [13]: 0
PI [14]: > 6.6
ED50 [15]: 114 mg/kg
Toxicity [16]: 1
Toxicity [17]: 5
Toxicity [18]: 0

CC1(C)CC(O)=C/C(=N\c2ccccc2)C1
Toxicity [10]: 0
Toxicity [11]: 3
Toxicity [12]: 6
Toxicity [13]: 6
ED50 [15]: 36.4 mg/kg
Toxicity [19]: Toxicity observed in mice at >500 mg/kg po
Toxicity [16]: 5
PI [20]: > 13.7
Toxicity [17]: 7
Toxicity [18]: 3

COC(=O)C1C(=O)C=C(Nc2ccc(Cl)cc2)CC1C (stereo not given)
Toxicity [11]: 2
Latency [21]: 9.2 s
Toxicity [22]: 2
Toxicity [12]: 7
Duration [23]: 82.3 s
Duration [24]: 79.8 s
Toxicity [13]: 6
Latency [25]: 2.1 s
Seizure stage [26]: 5
Toxicity [27]: 0
Duration [28]: 79.6 s
Duration [29]: 45.3 s
Toxicity [16]: 0
Latency [30]: 2.7 s
Toxicity [17]: 3
Toxicity [18]: 1

COC(=O)C1C(=O)C=C(Nc2ccc(Br)cc2)CC1C (stereo not given)
No. of animals [31]: 6
No. of animals [32]: 2
No. of animals [33]: 7
PI [34]: 67.4
No. of animals [35]: 0
No. of animals [36]: 3
No. of animals [37]: 5
TD50 [38]: 270 mg/kg
No. of animals [39]: 4
No. of animals [40]: 0

COC(=O)C1C(=O)C=C(Nc2ccc(C(F)(F)F)cc2)CC1C (stereo not given)
No. of animals [41]: 0
No. of animals [42]: 4
No. of animals [43]: 0
No. of animals [44]: 0
No. of animals [45]: 3
No. of animals [46]: 0
PI [47]: > 21.7
TD50 [38]: > 64 mg/kg
No. of animals [48]: 3
No. of animals [49]: 0
No. of animals [50]: 7
